Measured values of several laboratories.
SLC2A9: Solute carrier family 2, facilitated glucose transporter member 9 (SLC2A9, Homo sapiens, UniProt Q9NRM0)

| SMILES | target | observed | action | technique | setting | quantity | result |
| --- | --- | --- | --- | --- | --- | --- | --- |
| N[C@@H](Cc1ccccc1)C(=O)O | Alkaline phosphatase, placental type (Homo sapiens, UniProt P05187) | enzyme activity | inhibitor | – | – | IC50 | 82.6 µM |
| Nc1ncnc2c1ncn2[C@@H]1O[C@H](COP(=O)(O)CP(=O)(O)OP(=O)(O)O)[C@@H](O)[C@H]1O | P2X purinoceptor 1 (P2RX1, Homo sapiens, UniProt P51575) | binding | – | radioligand | – | Kd | 0.043 µM |
| CCCCCCCc1cc(O)cc(=O)o1 | Aldo-keto reductase family 1 member C3 (AKR1C3, Homo sapiens, UniProt P42330) | enzyme activity | inhibitor | – | – | IC50 | 10.6 µM |
| Cc1ccc2oc(=O)cc(NCCO)c2c1 | Alpha-1B adrenergic receptor (Adra1b, Rattus norvegicus, UniProt P15823) | calcium signal | antagonist | – | – | IC50 | 178 µM |
| O=C(c1ccc(OCCN2CCCCC2)cc1)c1c(-c2ccc(O)cc2)sc2cc(O)ccc12 | Protein disulfide-isomerase (P4HB, Homo sapiens, UniProt P07237) | binding | – | SPR | – | Kd | 0.0297 µM |
| COc1ccc(C[C@H]2COC(=O)[C@@H]2Cc2ccc(OCC(=O)Nc3ccc(C(=O)Nc4ccccc4N)cc3)c(OC)c2)cc1OC | Histone deacetylase 4 (HDAC4, Homo sapiens, UniProt P56524) | enzyme activity | inhibitor | – | – | IC50 | > 10 µM |
| O=C1CCc2ccccc2O1 | cah (Neisseria gonorrhoeae, UniProt Q50940) | enzyme activity | inhibitor | stopped-flow | – | Ki | 25.8 µM |
| CCOC(=O)/C=C/C(=O)[C@H](CC(C)C)NC(=O)[C@H](Cc1ccccc1)NC(=O)[C@H](Cc1ccccc1)N=[N+]=[N-] (mixture of isomers) | Procathepsin L (CTSL, Homo sapiens, UniProt P07711) | enzyme activity | inhibitor | – | – | IC50 | 0.13 µM |
| Cn1c(=O)c2c(ncn2C)n(C)c1=O | SLC2A9 | transporter uptake | inhibitor | radiometric | oocytes | IC50 | > 1000 µM |
| N=c1c[n+](N2CCOCC2)[n-]o1 | NAD-dependent protein deacetylase sirtuin-1 (SIRT1, Homo sapiens, UniProt Q96EB6) | enzyme activity | inhibitor | – | – | IC50 | 7 µM |
| Nc1ncnc2c1ncn2[C@@H]1O[C@H](CO)[C@@H](O)[C@H]1O | SLC2A9 | transporter uptake | inhibitor | radiometric | oocytes | IC50 | > 4000 µM |
| O=C(C=Cc1ccccc1)Nc1cc(-c2ccnc(N3CCC(O)CC3)c2)ccn1 | Nuclear receptor subfamily 4immunitygroup A member 1 (NR4A1, Homo sapiens, UniProt P22736) | binding | – | SPR | – | Kd | 0.121 µM |
